Test results published in ChEMBL document CHEMBL1123837, “1-Amino-substituted 4-methyl-5H-pyrido[3',4':4,5]pyrrolo[3,2-c]pyridines: a new class of antineoplastic agents” (J Med Chem, 1987).
Active and inactive are the calls of the source. The rule behind the calls is not given here.

Columns and labels:
[1] = test system: Mus musculus; assay: In vivo antitumor activity was determined against P388 leukemia cells expressed as treated/control at the dose of 40 mg/kg; T = toxic at this dose; format: organism-based; set-up: dose 40 mg/kg
Outline: (§1)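 Following NCI protocols, 10^6 viable P388 leukemia cells were inoculated ip on day 0 into male or female CDF1 hybrid mice, 10 per test group. Compounds in distilled water were given ip (0.1 mL/10 g body weight) at various doses on days 1–5. T/C = median survival day of treated / median survival day of negative controls × 100.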

[2] = test system: L1210; assay: In vitro cytotoxicity against L1210 cells was determined after 48 hours of incubation; format: functional, Mus musculus; details: Mus musculus, L1210, 48 h; read-out: ID50 (the source's name)
Outline: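 Exponentially growing L1210 cells were cultured in RPMI 1640 with 2 mM glutamine, penicillin/streptomycin and 10% fetal calf serum, under 5% CO2 at 37 °C. Drugs dissolved in distilled water were added to cells at 0.8 × 10^5 cells/mL for 48 h, then cells were counted. ID50 was estimated by regression of dose-response data, as the mean of two values from two independent experiments.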

[3] = test system: Mus musculus; assay: In vivo antitumor activity was determined against P388 leukemia cells expressed as treated/control at the dose of (2.5-20)mg/kg; IA = Inactive; format: functional, organism-based; outline: as §1
[4] = test system: Calf thymus DNA; assay: Binding affinity for DNA by ethidium bromide displacement assay; format: nucleic-acid assay; details: Bos taurus
Outline: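 Competitive ethidium bromide displacement with calf thymus DNA at 10 µg/mL in 20 mM Na phosphate buffer, 0.1 M NaCl, 1 mM EDTA, pH 7.4. The apparent DNA affinity constant is given in 10^6 M^-1 ± standard deviation, from 6 values across two independent experiments.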

[5] = test system: Mus musculus; assay: In vivo antitumor activity was determined against P388 leukemia cells expressed as treated/control at the dose of (1.25-40)mg/kg; IA = Inactive; format: functional, organism-based; outline: as §1
[6] = test system: Mus musculus; assay: In vivo antitumor activity was determined against P388 leukemia cells expressed as treated/control at the dose of (80)mg/kg;T = toxic at this dose; format: functional, organism-based; outline: as §1
[7] = test system: Mus musculus; assay: In vivo antitumor activity was determined against P388 leukemia cells expressed as treated/control at the dose of (2.5-40)mg/kg; IA = Inactive; format: functional, organism-based; outline: as §1
[8] = test system: Mus musculus; assay: In vivo antitumor activity was determined against P388 leukemia cells expressed as treated/control at the dose of 80 mg/kg;T = toxic at this dose; format: organism-based; set-up: dose 80 mg/kg; outline: as §1
[9] = test system: Mus musculus; assay: In vivo antitumor activity was determined against P388 leukemia cells expressed as treated/control at the dose of (5-60)mg/kg; IA = Inactive; format: functional, organism-based; outline: as §1
[10] = test system: Mus musculus; assay: In vivo antitumor activity was determined against P388 leukemia cells expressed as treated/control at the dose of (5-20)mg/kg; IA = Inactive; format: functional, organism-based; outline: as §1
[11] = test system: Mus musculus; assay: In vivo antitumor activity was determined against P388 leukemia cells expressed as treated/control at the dose of 50 mg/kg;T = toxic at this dose; format: organism-based; set-up: dose 50 mg/kg; outline: as §1

SMILES: CCN(CC)CCNc1[nH]cc(C)c2nc3ccncc3c1-2
- T/C [1]: Toxic
- IC50 [2]: 19.5 µM
- T/C [3]: inactive
- K aff [4]: 12000 M⁻¹

SMILES: CCN(CC)CCCN(C)c1ncc(C)c2c1c1cnccc1n2C
- IC50 [2]: 52 µM
- T/C [5]: inactive
- T/C [6]: Toxic
- K aff [4]: 3000 M⁻¹

SMILES: CCNCCCNc1[nH]cc(C)c2nc3ccncc3c1-2
- IC50 [2]: 17.4 µM
- K aff [4]: 25000 M⁻¹
- T/C [7]: inactive
- T/C [8]: Toxic

SMILES: CN(C)CCCNc1nccc2c1c1cnccc1n2C
- IC50 [2]: 1.2 µM
- K aff [4]: 20000 M⁻¹
- T/C [9]: inactive

SMILES: CCN(CC)CCCCNc1[nH]cc(C)c2nc3ccncc3c1-2
- T/C [10]: inactive
- IC50 [2]: 12 µM
- K aff [4]: 30000 M⁻¹
- T/C [11]: Toxic
